Assay [1] concerns HeLa. Put plainly: Viability of human HeLa S3 cells. Further details: concentration or dose not given beside the values. The format is functional. The method in brief: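 HeLa S3 cells exposed to compound for 7 h, then allowed to recover without compound for 24 h; viability recorded at four concentrations.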
The test system of assay [2] is Human alphaherpesvirus 1. Put plainly: Antiviral activity against herpes simplex virus 1. Type of assay: functional, organism-based.
Assay [3] deals with Human alphaherpesvirus 2. Put plainly: Antiviral activity against herpes simplex virus 2. Type of assay: functional, organism-based.
Assay [4] relates to Human immunodeficiency virus 1. Put plainly: Antiviral activity against HIV1. Type of assay: functional, organism-based.
Assay [5] deals with Enterovirus C. Put plainly: Antiviral activity against poliovirus in HeLa S3 cells assessed as reduction in viral titer. Type of assay: functional, organism-based. The method in brief: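 HeLa S3 cells pretreated with compound 1 h, then infected with 10⁶ PFU poliovirus (high MOI); after 15 min adsorption, fresh medium containing compound added and infection run a further 6 h. Cell-associated virus titered by plaque assay.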

In assay [6] the test system is Coxsackievirus B3. Put plainly: Antiviral activity against coxsackievirus B3 in HeLa S3 cells assessed as reduction in viral titer. Type of assay: functional, organism-based. The procedure, abridged: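 HeLa S3 cells were pretreated with compound for 1 h, then infected with 10⁶ PFU CVB3 (high MOI). After 15 min of virus association, fresh medium containing compound was added and infection continued for 6 h. Cell-associated virus was titered by plaque assay. Cytotoxicity was checked separately after 7 h of treatment plus 24 h of recovery without compound.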

In assay [7] the target is Genome polyprotein (Human poliovirus 1 Mahoney, UniProt P03300). Put plainly: Binding affinity to poliovirus RNA dependent RNA polymerase. Further details: species or system Enterovirus C. The method in brief:
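Purified poliovirus RdRP complexed with ³²P end-labeled symmetrical 10-mer RNA primer-template (S/S–G); nucleotide incorporation opposite G followed, products separated by denaturing PAGE; Kd and kpol derived from incorporation kinetics.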

Active and inactive are the calls of the source. No cut-off for these calls is given here.

The term Kd denotes the concentration at which binding is half-saturated.

Genome polyprotein, sequence (P03300 1749-2209 limits assumed): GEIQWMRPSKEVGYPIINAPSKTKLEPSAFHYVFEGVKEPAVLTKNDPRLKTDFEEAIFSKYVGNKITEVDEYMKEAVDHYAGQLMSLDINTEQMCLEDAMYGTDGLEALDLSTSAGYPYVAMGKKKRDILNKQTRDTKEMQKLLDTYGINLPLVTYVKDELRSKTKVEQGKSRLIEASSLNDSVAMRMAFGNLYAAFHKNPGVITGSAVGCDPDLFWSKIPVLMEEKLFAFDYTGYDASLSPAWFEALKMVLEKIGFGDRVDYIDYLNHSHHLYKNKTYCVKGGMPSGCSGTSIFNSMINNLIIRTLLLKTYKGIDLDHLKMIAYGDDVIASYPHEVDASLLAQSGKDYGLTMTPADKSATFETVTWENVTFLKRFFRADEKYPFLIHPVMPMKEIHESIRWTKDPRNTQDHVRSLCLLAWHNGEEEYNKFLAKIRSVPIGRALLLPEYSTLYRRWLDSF

In turn, `Nc1nc(=O)n([C@@H]2O[C@H](CO)[C@@H](O)[C@H]2O)cc1O` returned an Activity in assay [1] of 36%.
`Nc1nc(=O)n([C@H]2C[C@H](O)[C@@H](CO)O2)cc1[N+](=O)[O-]`: the outcome in assay [2], in assay [3] and in assay [4] was Active.
`Nc1nc(=O)n([C@@H]2O[C@H](CO)[C@@H](O)[C@H]2O)cc1Br` gave an Activity in assay [1] of 63%.
For the compound `Nc1cn([C@@H]2O[C@H](CO)[C@@H](O)[C@H]2O)c(=O)nc1N`, the Activity in assay [1] turned out to be 62%. The result in assay [5] and in assay [6] was Active.
`Nc1nc(=O)n([C@@H]2O[C@H](CO[P@@](=O)(O)O[P@](=O)(O)OP(=O)(O)O)[C@@H](O)[C@H]2O)cc1[N+](=O)[O-]` showed a Kd in assay [7] of 1080 nM.
As to `NC(=O)c1ncn([C@@H]2O[C@H](CO)[C@@H](O)[C@H]2O)n1` [RIBAVIRIN], the Activity is 70% in assay [1], “Dose-dependent effect” in assay [5] and “Dose-dependent effect” in assay [6].
As for `Nc1nc(=O)n([C@@H]2O[C@H](CO)[C@@H](O)[C@H]2O)cc1[N+](=O)[O-]`, in assay [1], the Activity was found to be 80%. Besides, the result in assay [5] and in assay [6] was Active.
In the case of `Nc1nc(=O)n([C@H]2C[C@H](O)[C@@H](CO)O2)cc1Br`, in assay [1], the Activity came out at 93%. Also, the outcome in assay [5] and in assay [6] was inactive.
As to `Nc1nc(=O)n([C@H]2C[C@H](O)[C@@H](CO)O2)cc1O`, the Activity in assay [1] is on record as 82%. For the same compound, the outcome in assay [5] and in assay [6] was inactive.

For the origin of these results see ChEMBL document CHEMBL1137395, “Synthesis and antiviral activity of 5-substituted cytidine analogues: identification of a potent inhibitor of viral RNA-dependent RNA polymerases” (J Med Chem, 2006).
